# High-throughput results: PubChem BioAssay, The Scripps Research Institute Molecular Screening Center
# MsrA act: bovine MsrA enzyme activators, primary screen, biochemical, absorbance, HTS; purified bovine MsrA, absorbance read-out; 0.3% of 360,000 active; AID 602163, 2012; activation, % at 10.6 µM; in the data active = activation above about 7.5%;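 also: 0% = vehicle and 100% = reference activator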
# procasp3 activ: activators of human procaspase-3 D3A mutant, primary screen, biochemical, absorbance, PC-3 D3A mutant, single concentration. Caspase-3 (Homo sapiens), P42574. recombinant procaspase-3 D3A, Ac-DEVD-pNA absorbance 405 nm. activation, % at 8.5 µM. 0.11% of 330,000 active. AID 463141, 2010;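 active = activation above the mean of all tested compounds plus 3 SD, cut at about 21% in these data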;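 also: 0% = DMSO alone and 100% = DMSO wells spiked with extra 5 µM PC-3 D3A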
# Target sequence (P42574 whole entry D9A/D28A/D175A): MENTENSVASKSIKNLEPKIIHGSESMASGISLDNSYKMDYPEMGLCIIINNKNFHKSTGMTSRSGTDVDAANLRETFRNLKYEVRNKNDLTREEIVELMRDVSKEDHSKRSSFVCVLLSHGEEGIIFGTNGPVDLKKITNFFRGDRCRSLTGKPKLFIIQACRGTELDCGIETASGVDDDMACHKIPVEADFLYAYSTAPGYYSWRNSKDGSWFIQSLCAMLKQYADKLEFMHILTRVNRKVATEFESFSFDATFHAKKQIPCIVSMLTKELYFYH
#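 Technique: 405 nm absorbance of p-nitroaniline, reads at 0 and 120 min; Test system: Procaspase-3 D3A mutant; Incubation: 1 h enzyme-compound preincubation, then 2 h substrate reaction, 25 °C; Repeats: singlicate, each compound tested once; Benchmarks: low control DMSO wells, high control DMSO plus 5 µM PC-3 D3A.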
# Tb MetRS inh: T. brucei MetRS inhibitors, primary screen, biochemical, luminescence; purified T. brucei MetRS, ATP depletion, Kinase-Glo luminescence; inhibition, % at 11.9 µM; 0.4% of 360,000 active;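 active = inhibition above a per-plate cutoff of the control wells' mean inhibition plus 3 SD, cut at about 5.5% in these data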;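 also: 0% = DMSO wells median and 100% = median of wells with control inhibitor compound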
#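 Material: T. brucei methionyl-tRNA synthetase, purified; reagent: substrates ATP, L-methionine and bulk Escherichia coli tRNA; dosing: 11.9 µM single point; timing: 15 min plus 2 h at 25 °C; detection: luminescence of leftover ATP; evaluation: % inhibition; control set: DMSO-only wells as low control; replicates: singlicate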
# procasp7 counter: procaspase-7 activators, primary screen, counter-screen for procaspase-3 activator project, biochemical, absorbance, HTS, human; Caspase-7 (Homo sapiens), P55210; activation, % at 8.5 µM; recombinant procaspase-7, Ac-DEVD-pNA absorbance 405 nm; D23A/D198A/D206A triple mutant, cannot self-cleave; scale: DMSO 0, 5 µM enzyme 100; 0.093% of 330,000 active;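 active = percent activation above the screen-wide mean plus 3 SD, cut at about 25% in these data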
#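 Assay system: Uncleavable procaspase-7 mutant enzyme / Input: 2 µM procaspase-7 mutant as dispensed / Dosing: single nominal 8.5 µM compound dose, 0.8% DMSO final / Timing: 1 h enzyme–compound preincubation and 2 h substrate reaction, both 25 °C / Detection: p-Nitroaniline absorbance at 405 nm, read at 0 and 120 min / Replication: singlicate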
# MsrA inh: bovine MsrA enzyme inhibitors, primary screen, biochemical, absorbance, HTS. Methionine sulfoxide reductase A (Bos taurus). purified bovine MsrA, absorbance read-out. inhibition, % at 15.5 µM. 0.75% of 360,000 active; in the data active = inhibition above about 4.5%;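 also: 0% = vehicle wells with enzyme and 100% = reference inhibitor wells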
# MsrA act confirm: bovine MsrA activators, retest, confirmation, biochemical, absorbance, HTS; shares compounds with MsrA act; purified bovine MsrA, absorbance read-out; activation, % at 10.6 µM; 12% of 1,000 active; in the data active = activation above about 4%;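 also: enzyme coupled to thioredoxin and thioredoxin reductase with NADPH; 0% = vehicle wells and 100% = reference activator wells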
# * marks the source's active call; other numbers are inactive results; . = no result given; ! = not active in a repeat. Only some compounds are listed: those with a hit (about 1.5% of all), similar ones and a draw of the others.
SMILES,MsrA act,procasp3 activ,Tb MetRS inh,procasp7 counter,MsrA inh,MsrA act confirm
O=[N+]([O-])c1ccc(Sc2nc3ccccc3o2)c([N+](=O)[O-])c1,7.7*,-6.1,0.4,-18.8,1.6,1.6
CCN1CCN(Cc2ccc(NC(=O)c3ccc(C)c(NC(=O)C[C@@H]4NC(=O)[C@H](Cc5ccccc5)NC4=O)c3)cc2C(F)(F)F)CC1,7.7*!,6.2,-0.1,1.2,0.7,-3.2
CCOc1ccc(C(=O)NC2CCN(C(=O)NCc3ccccc3)CC2)cc1,9.6*,5.9,-0.1,-1.9,0.0,-0.7
CN(CC(=O)Nc1c(Cl)cccc1Cl)C(=O)c1ccc(-n2cncn2)c([N+](=O)[O-])c1,-1.2,-2.2,0.7,0.3,-1.4,.
CN1CCc2c(sc3nc(SCC(N)=O)n(-c4ccccc4)c(=O)c23)C1,-0.4,-1.2,-0.9,-12.8,2.1,.
CN(C)S(=O)(=O)c1cccc(-n2sc3ccccc3c2=O)c1,7.7*,-27.4,0.5,-37.2,-0.8,8.9*
Cc1ccccc1C(=O)NC1CCCCN(C)C1=O (centres undefined),.,.,.,.,0.1,.
CC(N)c1csc(Nc2ccc(C(=O)NCCO)cc2)n1 (centres undefined),-0.3,.,-0.2,.,2.7,.
O=c1c2cc(C(F)(F)F)ccc2sn1-c1ccccc1,7.0,.,-1.0,.,-0.7,.
CC(C)[C@@H](C)/C=C/[C@@H](C)[C@H]1CC[C@@H]2[C@]1(C)CCC1[C@]23C=C[C@]2(C[C@@H](O)CC[C@]12C)N(c1ccc(Br)cn1)O3 (some centres undefined),.,.,.,.,0.8,.
CC(=O)Nc1ccc2c(=O)n(-c3ccccc3)sc2c1,7.7*,.,-0.1,.,4.4,3.9
Cc1ccccc1C(=O)NCCCCc1ccccc1,8.7*,-3.4,-0.5,4.1,0.1,1.9
Cc1cccc(NNC(=S)Nc2c(C)cccc2C)c1,8.0*,-2.7,0.5,1.1,1.3,1.4
O=C1C(=O)c2c(ccc3ccccc23)-c2ccccc21,11.6*,.,0.2,.,-0.4,8.2*
CCOc1ccc2oc(C(=O)OCC(=O)N3C(C)CCCC3C)c(C)c2c1 (centres undefined),8.7*,-3.1,-0.2,2.9,0.9,-1.0
O=C1N[C@@H](Cc2ccccc2)COC(=O)[C@H](Cc2ccc(F)cc2)C/C=C\C[C@H]1CC(=O)N(CCO)Cc1ccccc1,18.7*,5.8,0.1,1.2,-1.6,-1.3
COC(=O)C1=C(C)N(C)C(=NCC2CC2)NC1c1cccc(F)c1 (centres undefined),.,.,.,.,0.2,.
Nc1cccc2nsnc12,-2.6,-20.2,0.0,-25.6,-1.5,.
O=C1CS/C(=N/N=C/c2ccncc2)N1,-8.4,-6.4,2.5,1.6,2.2,.
O=C(/C=C/c1ccccc1)c1ccc(NC2=NCCCS2)cc1,-3.5,-1.8,-0.3,-6.1,0.3,.
Cc1cccc(N(CC(=O)N2CCN(C)CC2)S(=O)(=O)c2ccccc2)c1,-3.1,3.3,-0.9,-7.6,-0.5,.
Cc1ccc(C(=O)Nc2cc(C(C)C)c(O)c(C(C)C)c2)cc1,-2.8,-8.1,0.1,-4.4,0.4,.
Nc1[nH]c(C(=O)c2ccc(Br)cc2)c(-c2c(F)cccc2F)c1C(=O)NCCc1c[nH]c2ccccc12,.,.,.,.,-0.1,.
O=C(O)[C@@H]1Cc2ccccc2N1,8.2*,-5.0,-0.3,2.5,0.9,-2.2
